Calls of active or inactive are those of the source. The rule behind the calls is not given here.
Assays:
CCRF-CEM [1] = test: Cytostatic activity in human CCRF-CEM cells assessed as inhibition of cell growth after 72 hrs; assay type: functional, cell-based
Outline: (§1)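 Cultures from ATCC lines: mouse leukaemia L1210 (CCL 219), human promyelocytic leukaemia HL60 (CCL 240) and human T-lymphoblastoid CCRF-CEM (CCL 119). Growth inhibition was estimated from the cell count in a haematological analyzer (haemocytometer).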

Hepatitis C virus = test: Antiviral activity against Hepatitis C virus 1b after 3 days; assay type: functional, organism-based, Hepacivirus hominis; details: genotype 1b, 72 h
L1210 = test: Cytostatic activity in mouse L1210 cells assessed as inhibition of cell growth after 72 hrs; assay type: functional, cell-based; details: for IC50: L1210, 72 h; outline: as §1
HL-60 [2] = test: Cytostatic activity in human HL60 cells assessed as inhibition of cell growth after 72 hrs; assay type: functional, cell-based; details: for IC50: HL-60, 72 h; outline: as §1
[3] = Cytotoxicity against human Huh7 cells after 3 days by MTT method; assay type: functional; details: Huh-7, 72 h
Outline: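 Cellular toxicity was read by MTT in Huh-7 cells carrying the con-1 HCV replicon, in duplicate (N = 2).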

HeLa = test: Cytostatic activity in human HeLa S3 cells assessed as inhibition of cell growth after 48 hrs by XTT assay; assay type: functional, cell-based
HL-60 [4] = test: Cytostatic activity in human HL60 cells assessed as inhibition of cell growth after 72 hrs by XTT assay; assay type: functional, cell-based; details: HL-60, 72 h
MT4 = test: Cytotoxicity against human MT4 cells after 4 days; assay type: functional; details: MT4, 96 h
Outline: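 Cellular toxicity was measured in MT-4 cells, N = 2.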

CCRF-CEM [5] = test: Cytostatic activity in human CCRF-CEM cells assessed as inhibition of cell growth after 72 hrs by XTT assay; assay type: functional, cell-based

EC50 (Hepatitis C virus) [µM]	IC50 (CCRF-CEM [1]) [µM]	IC50 (HL-60 [2]) [µM]	IC50 (HL-60 [4]) [µM]	IC50 (L1210) [µM]	IC50 (CCRF-CEM [5]) [µM]	Structure (SMILES)	Activity (CCRF-CEM [1])	Activity (L1210)	Activity (HL-60 [2])	CC50 [3] [µM]	Activity (HeLa)	CC50 (MT4) [µM]
91	–	–	–	–	–	O=c1ccccn1Cc1ncnc2c1ncn2[C@@H]1O[C@H](CO)[C@@H](O)[C@H]1O	inactive	inactive	inactive	> 100	inactive	–
14	–	–	–	–	–	O=C1CCCN1Cc1ncnc2c1ncn2[C@@H]1O[C@H](CO)[C@@H](O)[C@H]1O	inactive	inactive	inactive	45	inactive	–
–	0.15	0.01	–	–	–	OCc1ncnc2c1ncn2[C@@H]1O[C@H](CO)[C@@H](O)[C@H]1O	–	–	–	–	inactive	–
186	–	13	–	–	–	OC[C@H]1O[C@@H](n2cnc3c(CN4CCOCC4)ncnc32)[C@H](O)[C@@H]1O	inactive	inactive	–	> 250	inactive	–
39	–	3.5	1.2	–	–	OC[C@H]1O[C@@H](n2cnc3c(CS)ncnc32)[C@H](O)[C@@H]1O	inactive	inactive	–	54	inactive	–
> 100	–	–	–	–	–	OC[C@H]1O[C@@H](n2cnc3c(CSc4ccccc4)ncnc32)[C@H](O)[C@@H]1O	inactive	inactive	inactive	> 100	inactive	–
87	–	–	–	–	–	O=C(O)CNCc1ncnc2c1ncn2[C@@H]1O[C@H](CO)[C@@H](O)[C@H]1O	inactive	inactive	inactive	> 100	inactive	–
> 100	–	–	–	–	–	OC[C@H]1O[C@@H](n2cnc3c(CSc4nc5ccccc5s4)ncnc32)[C@H](O)[C@@H]1O	inactive	inactive	inactive	> 100	inactive	–
62	–	–	–	–	–	OC[C@H]1O[C@@H](n2cnc3c(Cn4cccn4)ncnc32)[C@H](O)[C@@H]1O	inactive	inactive	inactive	> 250	inactive	48
3	–	13	–	17	–	CC(C)N(Cc1ncnc2c1ncn2[C@@H]1O[C@H](CO)[C@@H](O)[C@H]1O)C(C)C	inactive	–	–	18	inactive	–
65	18	6.6	11.4	–	10.3	CC(=O)NNCc1ncnc2c1ncn2[C@@H]1O[C@H](CO)[C@@H](O)[C@H]1O	–	inactive	–	> 250	inactive	–
> 250	16.6	12	14.3	–	10.8	OC[C@H]1O[C@@H](n2cnc3c(COc4ccccn4)ncnc32)[C@H](O)[C@@H]1O	–	inactive	–	> 250	inactive	–
> 100	–	–	–	–	–	CC(=O)N(Cc1ncnc2c1ncn2[C@@H]1O[C@H](CO)[C@@H](O)[C@H]1O)C1CCCCC1	inactive	inactive	inactive	> 100	inactive	–
> 100	–	–	–	–	–	O=c1ccn(Cc2ncnc3c2ncn3[C@@H]2O[C@H](CO)[C@@H](O)[C@H]2O)cc1	inactive	inactive	inactive	> 100	inactive	–
46	–	–	–	–	–	OCCSCc1ncnc2c1ncn2[C@@H]1O[C@H](CO)[C@@H](O)[C@H]1O	inactive	inactive	inactive	> 100	inactive	> 100
7	19.6	5.2	3.12	7.8	–	OC[C@H]1O[C@@H](n2cnc3c(CN4CCSC4)ncnc32)[C@H](O)[C@@H]1O	–	–	–	21	inactive	–
9	20.3	5.6	2.4	4.8	–	CN(Cc1ccccc1)Cc1ncnc2c1ncn2[C@@H]1O[C@H](CO)[C@@H](O)[C@H]1O	–	–	–	9	inactive	–
44	–	–	–	–	–	OC[C@H]1O[C@@H](n2cnc3c(CSc4ccccn4)ncnc32)[C@H](O)[C@@H]1O	inactive	inactive	inactive	> 100	inactive	> 100
> 100	–	–	–	–	–	CC(=O)N(Cc1ccccc1)Cc1ncnc2c1ncn2[C@@H]1O[C@H](CO)[C@@H](O)[C@H]1O	inactive	inactive	inactive	> 100	inactive	–
20	–	–	–	–	–	OC[C@H]1O[C@@H](n2cnc3c(CS)ncnc32)C[C@@H]1O	inactive	inactive	inactive	41	inactive	–
42	–	6.9	–	12.2	–	OC[C@H]1O[C@@H](n2cnc3c(CN4CCCCC4)ncnc32)[C@H](O)[C@@H]1O	inactive	–	–	87	inactive	–
> 100	–	–	–	–	–	CC(=O)N(Cc1ncnc2c1ncn2[C@@H]1O[C@H](CO)[C@@H](O)[C@H]1O)C1CC1	inactive	inactive	inactive	> 100	inactive	–
> 100	–	–	–	–	–	O=C(O)CSCc1ncnc2c1ncn2[C@@H]1O[C@H](CO)[C@@H](O)[C@H]1O	inactive	inactive	inactive	> 100	inactive	–
41	–	4	–	5.1	–	CN(C)Cc1ncnc2c1ncn2[C@@H]1O[C@H](CO)[C@@H](O)[C@H]1O	inactive	–	–	> 100	inactive	–
> 100	–	–	–	–	–	CC(=O)N(C)Cc1ncnc2c1ncn2[C@@H]1O[C@H](CO)[C@@H](O)[C@H]1O	inactive	inactive	inactive	> 100	inactive	–
> 100	–	–	–	–	–	OC[C@H]1O[C@@H](n2cnc3c(COc4ccccc4)ncnc32)[C@H](O)[C@@H]1O	–	inactive	inactive	> 100	inactive	–

Structure (SMILES)	EC50 (Hepatitis C virus) [µM]	IC50 (CCRF-CEM [1]) [µM]	IC50 (HL-60 [2]) [µM]	IC50 (HL-60 [4]) [µM]	IC50 (L1210) [µM]	IC50 (CCRF-CEM [5]) [µM]	Activity (CCRF-CEM [1])	Activity (L1210)	Activity (HL-60 [2])	CC50 [3] [µM]	Activity (HeLa)	CC50 (MT4) [µM]
C[C@@]1(O)[C@H](O)[C@@H](CO)O[C@H]1n1cnc2c(N)ncnc21	0.23	–	–	–	–	–	–	–	–	> 100	inactive	–
O=c1[nH]c(=O)n([C@H]2C[C@H](O)[C@@H](CO)O2)cc1F [FLOXURIDINE]	–	–	–	–	0.012	–	–	–	–	–	inactive	–
